According to ChEMBL document CHEMBL1131831, “A rapid method to identify exo-protease inhibitors” (Bioorg Med Chem Lett, 1999):

Tests used:
[1] = substrate: CN(C(=O)[C@@H](CCCCC(=N)N)NC(=O)[C@H](Cc1ccccc1)NC(=O)[C@H]1CCCN1C(=O)OCc1ccccc1)c1ccc(C#C/C=C/c2ccc([N+](=O)[O-])c(O)c2)cc1; assay: Proteolysis constant (Km), when mixed with kallikrein enzyme for the conversion of water-soluble compound to fluorescent oil-soluble compound
How it was run: (§1)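 Porcine pancreatic trypsin (type IX), porcine pancreatic kallikrein, bovine spleen cathepsin B and porcine pancreatic elastase, each enzyme added to 12 µM substrate solution over mineral oil, shaken at 37 °C. Buffers: trypsin 10 mM Tris-HCl pH 7.8; kallikrein 50 mM Tris pH 9.0; cathepsin B 100 mM potassium phosphate pH 6.0; elastase 10 mM Tris-HCl pH 7.5. Released fluorophore in the oil is diluted with n-heptane and quantified at 424 nm against oil absorbance at 272 nm.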

[2] = substrate: CC[C@@H](C)[C@@H](NC(=O)OCc1ccccc1)C(=O)N1CCC[C@H]1C(=O)N[C@H](CCCCC(=N)N)C(=O)N(C)c1ccc(C#C/C=C/c2ccc([N+](=O)[O-])c(O)c2)cc1; assay: Proteolysis constant (Km), when mixed with trypsin enzyme for the conversion of water-soluble compound to fluorescent oil-soluble compound; settings: Sus scrofa; how it was run: as §1
[3] = substrate: COCCOCCOCCOCCOC(=O)N[C@@H](C)C(=O)N[C@H](C)C(=O)N(C)c1ccc(C#C/C=C/c2ccc([N+](=O)[O-])c(O)c2)cc1; assay: Proteolysis constant (Km), when mixed with elastase enzyme for the conversion of water-soluble compound to fluorescent oil-soluble compound; how it was run: as §1
[4] = substrate: CC(C)C[C@H](NC(=O)[C@H](N)Cc1ccc(O)cc1)C(=O)N[C@@H](C(=O)N(C)c1ccc(C#C/C=C/c2ccc([N+](=O)[O-])c(O)c2)cc1)C(C)C; assay: Proteolysis constant (Km), when mixed with human leukocyte elastase (HLE) enzyme for the conversion of water-soluble compound to fluorescent oil-soluble compound
How it was run: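 Human leukocyte elastase (1 unit = 1.2 µg; releases 1 µmol/min p-nitrophenol from N-t-BOC-L-alanine-p-nitrophenyl ester, pH 6.5, 37 °C) in 50 mM NaOAc, 100 mM NaCl, 8 mM NaN3 pH 6.0. Enzyme mixed with 12 µM substrate in buffer under a trace mineral-oil layer, shaken at 37 °C. Released fluorophore extracted into oil, diluted with n-heptane, quantified by absorbance at 424 nm against oil at 272 nm.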

B1: Kallikrein 1 (Sus scrofa), O97506 (protein)
chain: MEVIVLFRIISFRQAVYFMCLFAAVSCGCLPQLHKNTFFRGGDVSAMYTPSARHCQMMCTFHPRCLLFSFLPADSTSVTDKRFGCFLKDSVTGMLPRVLRENAISGHSLKQCGHQIRACHRDIYKGIDMRGVNFNVSKVKTVEECQERCTNSIHCLFFTYATQAFNNAEYRNNCLLKHSPGGTPTSIKVLANVESGFSLKPCADSEIGCHMDIFQHLAFSDVDVARVIAPDAFVCRTICTYHPNCLFFTFYTNAWKIESQRNVCFLKTSHSGTPSFPTPQENAISGYSLLTCKQTLPEPCHSKIYSEVDFEGEELNVTFVQGANLCQETCTKTIRCQFFTYSLHPEDCRGEKCKCSLRLSSDGSPTKITHGMRASSGYSLRLCRSGDHSACATKANTRIVGGTDSFLGEWPWQVSLQAKLRAQNHLCGGSIIGHQWVLTAAHCFDGLSLPDIWRIYGGILNISEITKETPFSQVKEIIIHQNYKILESGHDIALLKLETPLNYTDFQKPICLPSRDDTNVVYTNCWVTGWGFTEEKGEIQNILQKVNIPLVSNEECQKSYRDHKISKQMICAGYKEGGKDACKGESGGPLVCKYNGIWHLVGTTSWGEGCARREQPGVYTKVIEYMDWILEKTQDDDGQSWMK
Protein B1 has a Km [1] of 92.2 µM.

B2: Trypsin (Sus scrofa), P00761 (protein)
chain: FPTDDDDKIVGGYTCAANSIPYQVSLNSGSHFCGGSLINSQWVVSAAHCYKSRIQVRLGEHNIDVLEGNEQFINAAKIITHPNFNGNTLDNDIMLIKLSSPATLNSRVATVSLPRSCAAAGTECLISGWGNTKSSGSSYPSLLQCLKAPVLSDSSCKSSYPGQITGNMICVGFLEGGKDSCQGDSGGPVVCNGQLQGIVSWGYGCAQKNKPGVYTKVCNYVNWIQQTIAAN
For B2, the Km [2] was 97 µM.

B3: Chymotrypsin-like elastase family member 2A (Sus scrofa), P08419 (protein)
chain: MIRALLLSTLVAGALSCGLPANLPQLPRVVGGEDARPNSWPWQVSLQYDSSGQWRHTCGGTLVDQSWVLTAAHCISSSRTYRVVLGRHSLSTNEPGSLAVKVSKLVVHQDWNSNQLSNGNDIALLKLASPVSLTDKIQLGCLPAAGTILPNNYVCYVTGWGRLQTNGASPDILQQGQLLVVDYATCSKPGWWGSTVKTNMICAGGDGIISSCNGDSGGPLNCQGANGQWQVHGIVSFGSSLGCNYYHKPSVFTRVSNYIDWINSVIANN
B3 showed a Km [3] of 325 µM.

B4: Neutrophil elastase (Homo sapiens), P08246 (protein)
chain: MTLGRRLACLFLACVLPALLLGGTALASEIVGGRRARPHAWPFMVSLQLRGGHFCGATLIAPNFVMSAAHCVANVNVRAVRVVLGAHNLSRREPTRQVFAVQRIFENGYDPVNLLNDIVILQLNGSATINANVQVAQLPAQGRRLGNGVQCLAMGWGLLGRNRGIASVLQELNVTVVTSLCRRSNVCTLVRGRQAGVCFGDSGSPLVCNGLIHGIASFVRGGCASGLYPDAFAPVAQFVNWIDSIIQRSEDNPCPHPRDPDPASRTH
Work on B4 yielded a Km [4] of 16.1 µM.
